# Data reported in paper PMC10968941 (International Journal of Nanomedicine, 2024).
# How the values were obtained:
# [1] = system: Caco-2 cells; assay: Caco-2 permeability assay; format: in vitro ADME, human; settings: Caco-2 Transwell, apical to basolateral, RP-HPLC
# Summary of the method: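 Caco-2 cells seeded at 1 × 10^5 cells/well on 0.4 µm Transwell membranes and grown to a monolayer checked by TEER. Medium replaced with HBSS before dosing.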
# [2] = target: pepsin from porcine stomach mucosa (Sus scrofa, UniProt P00791); assay: Stability test in simulated gastric fluid; format: in vitro ADME; settings: 37°C; for Degradation in simulated gastric fluid with pepsin: up to 120 min
# Sequence of pepsin from porcine stomach mucosa (P00791 60-385): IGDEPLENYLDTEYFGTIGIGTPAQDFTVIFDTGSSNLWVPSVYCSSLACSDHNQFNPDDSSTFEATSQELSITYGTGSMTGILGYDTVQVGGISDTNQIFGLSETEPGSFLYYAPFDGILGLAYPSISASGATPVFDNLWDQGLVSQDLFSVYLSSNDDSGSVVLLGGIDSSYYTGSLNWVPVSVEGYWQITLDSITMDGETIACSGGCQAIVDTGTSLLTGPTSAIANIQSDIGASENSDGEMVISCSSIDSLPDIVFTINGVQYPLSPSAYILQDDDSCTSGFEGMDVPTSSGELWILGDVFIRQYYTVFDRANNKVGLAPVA
# Summary of the method: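 Simulated gastric fluid: 200 mg NaCl and 64 mg porcine pepsin in 100 mL water plus 0.7 mL HCl, pH 1.2. Peptide (10 mg/mL in 0.1 M ammonium bicarbonate, 0.1 mL) mixed with 0.9 mL SGF at 37°C. Sampled at 0, 5, 15, 30, 60 and 120 min; quenched with 0.2 M NaOH; analysed by RP-HPLC. PEG 200, 400, 1000 or 4000 tested at 0%, 20% and 40% in SGF.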
smiles,measurement,setting,value
"CCCCCCCCCCCCCCCC(=O)N[C@@H](CCC(=O)NCCCC[C@H](NC(=O)[C@H](C)NC(=O)[C@H](C)NC(=O)[C@H](CCC(N)=O)NC(=O)CNC(=O)[C@H](CCC(=O)O)NC(=O)[C@H](CC(C)C)NC(=O)[C@H](Cc1ccc(O)cc1)NC(=O)[C@H](CO)NC(=O)[C@H](CO)NC(=O)[C@@H](NC(=O)[C@H](CC(=O)O)NC(=O)[C@H](CO)NC(=O)[C@@H](NC(=O)[C@H](Cc1ccccc1)NC(=O)[C@@H](NC(=O)CNC(=O)[C@H](CCC(=O)O)NC(=O)[C@H](C)NC(=O)[C@@H](N)Cc1cnc[nH]1)[C@@H](C)O)[C@@H](C)O)C(C)C)C(=O)N[C@@H](CCC(=O)O)C(=O)N[C@@H](Cc1ccccc1)C(=O)N[C@H](C(=O)N[C@@H](C)C(=O)N[C@@H](Cc1c[nH]c2ccccc12)C(=O)N[C@@H](CC(C)C)C(=O)N[C@H](C(=O)N[C@@H](CCCNC(=N)N)C(=O)NCC(=O)N[C@@H](CCCNC(=N)N)C(=O)NCC(=O)O)C(C)C)[C@@H](C)CC)C(=O)O [LG, liraglutide]",LG at the basolateral side after 2 h treatment,[1],undetected
same,Degradation in simulated gastric fluid with pepsin,[2]; SGF pH 1.2 with pepsin,rapid degradation
same,Degradation in simulated gastric fluid with pepsin,"[2]; SGF pH 1.2 with pepsin, listed as free LG",fully degraded
same,Degradation in simulated gastric fluid in the absence of pepsin,[2]; SGF pH 1.2 without pepsin,degradation was not observed
same,"Time to entire degradation in simulated gastric fluid, LG with PEG 1000","[2]; formulation containing PEG 1000, SGF pH 1.2 with pepsin",≤ 60 min
same,"Time to entire degradation in simulated gastric fluid, LG with PEG 4000","[2]; formulation containing PEG 4000, SGF pH 1.2 with pepsin",≤ 60 min
